# Measured values taken from ChEMBL document CHEMBL1649506, “Novel antiviral agent DTriP-22 targets RNA-dependent RNA polymerase of enterovirus 71” (Antimicrob Agents Chemother, 2009).
# Active and inactive are the calls of the source. The rule behind the calls is not given here.
# What was measured:
# [1] = tested on: Enterovirus A71; test: Antiviral activity against 0.001 PFU/cell EV71 infected in human RD cells assessed as inhibition of viral plaque formation at 0.1 uM after 16 hrs by plaque formation assay; assay type: functional; set-up: scale not given: the % may be the effect or the level left
# In short: (§1)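 Virus yield assay: RD cells (6 × 10^5/well) infected with EV71 TW/2231/98 at the stated MOI for 1 h at room temperature, washed twice, then kept in 2% FBS medium with compound (0–2.5 μM) at 35°C. At 16 h p.i., supernatant and debris pooled and titrated by plaque assay in RD cells (0.3% agarose overlay, 4 days at 35°C, crystal violet, PFU/ml).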
# [2] = tested on: Enterovirus A71; test: Antiviral activity against 0.001 MOI EV71 infected in human RD cells assessed as inhibition of viral plaque formation 16 hrs by plaque formation assay; assay type: functional, organism-based; details: Enterovirus A; in short: as §1
# [3] = tested on: Enterovirus A71; test: Antiviral activity against 1 MOI EV71 infected in human RD cells assessed as inhibition of viral plaque formation 16 hrs by plaque formation assay; assay type: functional, organism-based; details: Enterovirus A; in short: as §1
# [4] = Cytotoxicity against human RD cells after 16 hrs by MTS-based assay; assay type: cell-based
# [5] = Selectivity index, ratio of CC50 for human RD cells to EC50 for 1 MOI EV71 infected in human RD cells
# [6] = tested on: Enterovirus A71; test: Antiviral activity against 0.001 PFU/cell EV71 TW/2231/98 infected in human RD cells assessed as inhibition of viral plaque formation after 16 hrs by plaque formation assay; assay type: functional, organism-based; details: Enterovirus A, TW/2231/98, RD; in short: as §1
# [7] = tested on: Enterovirus A71; test: Antiviral activity against 0.001 PFU/cell EV71 TW/2231/98 infected in human RD cells assessed as inhibition of viral plaque formation after 5 passages by plaque formation assay; assay type: functional, organism-based; details: Enterovirus A, TW/2231/98, RD
# [8] = tested on: Enterovirus A71; test: Antiviral activity against 0.001 PFU/cell EV71 TW/2231/98 infected in human RD cells assessed as inhibition of viral plaque formation after 10 passages by plaque formation assay; assay type: functional, organism-based; details: Enterovirus A, TW/2231/98, RD
# [9] = tested on: Enterovirus A71; test: Antiviral activity against 0.001 PFU/cell EV71 TW/2231/98 infected in human RD cells assessed as inhibition of viral plaque formation after 14 passages by plaque formation assay; assay type: functional, organism-based; details: Enterovirus A, TW/2231/98, RD
# [10] = tested on: Enterovirus A71; test: Antiviral activity against EV71 infected in human RD cells assessed as inhibition of viral plaque formation 16 hrs by plaque formation assay; assay type: functional, organism-based; details: Enterovirus A
# [11] = tested on: Enterovirus A71; test: Antiviral activity against EV71 harboring 2C […] T256A mutant gene infected in human RD cells assessed as inhibition of viral plaque formation 16 hrs by plaque formation assay; assay type: functional, organism-based; details: Enterovirus A
# [12] = tested on: Enterovirus A71; test: Antiviral activity against EV71 harboring 3D […] R163K mutant gene infected in human RD cells assessed as inhibition of viral plaque formation 16 hrs by plaque formation assay; assay type: functional, organism-based; details: Enterovirus A
# [13] = tested on: Enterovirus A71; test: Antiviral activity against EV71 harboring 3D […] R163K/S264L mutant gene infected in human RD cells assessed as inhibition of viral plaque formation 16 hrs by plaque formation assay; assay type: functional, organism-based; details: Enterovirus A
# [14] = tested on: Enterovirus A71; test: Antiviral activity against EV71 harboring VP1 […] V192M mutant gene infected in human RD cells assessed as inhibition of viral plaque formation 16 hrs by plaque formation assay; assay type: functional, organism-based
# [15] = tested on: Enterovirus A71; test: Antiviral activity against 1 MOI EV71 infected in human RD cells assessed as inhibition of viral progeny production at 1 uM treated 2 hrs postinfection measured after 16 hrs; assay type: functional; details: Enterovirus A
# [16] = tested on: Enterovirus A71; test: Antiviral activity against 1 MOI EV71 infected in human RD cells assessed as viral progeny production at 1 uM treated 4 hrs postadsorption measured after 16 hrs; assay type: functional
# [17] = tested on: Enterovirus A71; test: Antiviral activity against 1 MOI EV71 infected in human RD cells assessed as inhibition of viral progeny production at 1 uM treated 4 hrs postadsorption measured after 16 hrs; assay type: functional, organism-based
# [18] = tested on: Enterovirus A71; test: Antiviral activity against 1 MOI EV71 infected in human RD cells assessed as inhibition of viral RNA production at 2 uM after 6 to 14 hrs by real-time RT-PCR analysis; assay type: functional; details: Enterovirus A
# In short: (§2)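 RD cells infected with EV71 at MOI 1 PFU/cell for 1 h at room temperature, washed, then kept in medium with 2 μM compound at 35°C. Intracellular RNA extracted at intervals p.i. Viral RNA quantified by TaqMan real-time RT-PCR, or by slot blot with DIG-labelled genome- and antigenome-specific RNA probes. Compared with DMSO at each time point.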
# [19] = tested on: Enterovirus A71; test: Antiviral activity against 1 MOI EV71 infected in human RD cells assessed as inhibition of viral RNA production at 2 uM after 6 to 14 hrs by slot blot analysis; assay type: functional, organism-based; in short: as §2
# [20] = tested on: Enterovirus A71; test: Antiviral activity against 1 MOI EV71 infected in human RD cells assessed as inhibition of IRES-mediated viral RNA translation at 2 uM after 6 to 14 hrs by luciferase reporter gene assay; assay type: functional, organism-based
# [21] = tested on: Enterovirus A71; test: Inhibition of EV71 recombinant 3D polymerase expressed in Escherichia coli BL21 (DE3) by polymerase elongation assay
# In short: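 His-tagged EV71 3D polymerase made in E. coli BL21(DE3) (50 μM IPTG, 25°C, 4 h) and purified on a nickel column. Assay used 1 μM enzyme in 50 mM HEPES pH 7.5, 5 mM MgCl2, 60 μM ZnCl2, 10 mM 2-mercaptoethanol, 5 μM UTP plus [α-32P]UTP, and dT15/poly(rA)300 primer/template. Run 10 min at 30°C, stopped with EDTA, product captured on DE81 filters and counted by scintillation.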
# [22] = tested on: Polymerase 3D (Human enterovirus 71 STH/MCN/2006), B2G369 [R163K]; test: Inhibition of EV71 recombinant 3D polymerase R163K mutant expressed in Escherichia coli BL21 (DE3) assessed as enzyme activity at 250 to 500 uM by polymerase elongation assay; set-up: scale not given: the % may be the effect or the level left; details: Enterovirus A71
# [23] = tested on: Enterovirus A71; test: Inhibition of EV71 recombinant 3D polymerase expressed in Escherichia coli BL21 (DE3) assessed as inhibition of Vpg-pU(pU) synthesis at 250 to 500 uM by gel electrophoresis
# In short: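 VPg uridylylation: 1 μM recombinant EV71 3D with 2 μg synthetic VPg, 0.5 μg poly(rA)300, 10 μM UTP plus 0.04 μM [α-32P]UTP, in 50 mM HEPES pH 7.5 with 2.5 mM Mn(OAc)2 and 8% glycerol. Incubated 60 min at 33°C. Products resolved on 13.5% Tricine SDS-PAGE and detected by autoradiography.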
# [24] = tested on: Enterovirus A71; test: Antiviral activity EV71 BrCr infected in human RD cells assessed as protection against virus-induced cytopathogenicity; assay type: functional, organism-based; details: Enterovirus A
# In short: (§3)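 CPE neutralization test: cells seeded at 3 × 10^4/well and grown 24 h at 37°C, infected at MOI 0.005 PFU/cell. After adsorption, medium with 2% FBS and compound (twofold dilutions from 25 μM) or 0.5% DMSO added. Incubated 64 h at 35°C, then formaldehyde-fixed and crystal violet-stained, read at OD570. Triplicate, repeated at least twice. EC50 interpolated between bracketing dilutions.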
# [25] = tested on: Enterovirus A71; test: Antiviral activity EV71 1743 infected in human RD cells assessed as protection against virus-induced cytopathogenicity; assay type: functional, organism-based; details: Enterovirus A, 1743, RD; in short: as §3
# [26] = tested on: Enterovirus A71; test: Antiviral activity EV71 2231 infected in human RD cells assessed as protection against virus-induced cytopathogenicity; assay type: functional, organism-based; details: Enterovirus A, 2231, RD; in short: as §3
# [27] = tested on: Enterovirus A71; test: Antiviral activity EV71 4643 infected in human RD cells assessed as protection against virus-induced cytopathogenicity; assay type: functional, organism-based; details: Enterovirus A, 4643, RD; in short: as §3
# [28] = tested on: Coxsackievirus A9; test: Antiviral activity against Coxsackievirus A9 infected in human RD cells assessed as protection against virus-induced cytopathogenicity; assay type: functional, organism-based; details: Enterovirus B; in short: as §3
# [29] = Antiviral activity against Coxsackievirus A10 infected in human RD cells assessed as protection against virus-induced cytopathogenicity; assay type: functional, cell-based; details: Enterovirus A; in short: as §3
# [30] = tested on: Coxsackievirus A16; test: Antiviral activity against Coxsackievirus A16 infected in human RD cells assessed as protection against virus-induced cytopathogenicity; assay type: functional, cell-based; details: Enterovirus A; in short: as §3
# [31] = tested on: Coxsackievirus A24; test: Antiviral activity against Coxsackievirus A24 infected in human RD cells assessed as protection against virus-induced cytopathogenicity; assay type: functional, organism-based; details: Enterovirus C; in short: as §3
# [32] = tested on: Coxsackievirus B1; test: Antiviral activity against Coxsackievirus B1 infected in human RD cells assessed as protection against virus-induced cytopathogenicity; assay type: functional, organism-based; details: Enterovirus B; in short: as §3
# [33] = tested on: Coxsackievirus B2; test: Antiviral activity against Coxsackievirus B2 infected in human RD cells assessed as protection against virus-induced cytopathogenicity; assay type: functional, organism-based; details: Enterovirus B; in short: as §3
# [34] = tested on: Coxsackievirus B3; test: Antiviral activity against Coxsackievirus B3 infected in human RD cells assessed as protection against virus-induced cytopathogenicity; assay type: functional, organism-based; details: Enterovirus B; in short: as §3
# [35] = tested on: Coxsackievirus B4; test: Antiviral activity against Coxsackievirus B4 infected in human RD cells assessed as protection against virus-induced cytopathogenicity; assay type: functional, organism-based; details: Enterovirus B; in short: as §3
# [36] = tested on: Coxsackievirus B5; test: Antiviral activity against Coxsackievirus B5 infected in human RD cells assessed as protection against virus-induced cytopathogenicity; assay type: functional, organism-based; details: Enterovirus B; in short: as §3
# [37] = tested on: Coxsackievirus B6; test: Antiviral activity against Coxsackievirus B6 infected in human RD cells assessed as protection against virus-induced cytopathogenicity; assay type: functional, organism-based; details: Enterovirus B; in short: as §3
# [38] = tested on: Echovirus E9; test: Antiviral activity against Echovirus 9 infected in human RD cells assessed as protection against virus-induced cytopathogenicity; assay type: functional, organism-based; details: Enterovirus B; in short: as §3
# [39] = tested on: rhinovirus A2; test: Antiviral activity against HRV2 infected in human RD cells assessed as protection against virus-induced cytopathogenicity; assay type: functional, organism-based; details: Rhinovirus A; in short: as §3
# [40] = tested on: Influenza A virus; test: Antiviral activity against Influenza A virus (A/WSN/1933(H1N1)) infected in human RD cells assessed as protection against virus-induced cytopathogenicity; assay type: functional, organism-based; in short: as §3
# [41] = tested on: Influenza B virus; test: Antiviral activity against influenza B virus infected in human RD cells assessed as protection against virus-induced cytopathogenicity; assay type: functional, organism-based; in short: as §3
# [42] = tested on: Human alphaherpesvirus 1; test: Antiviral activity against HSV1 infected in human RD cells assessed as protection against virus-induced cytopathogenicity; assay type: functional, organism-based; details: Human alphaherpesvirus 1, RD
# [43] = tested on: Human alphaherpesvirus 2; test: Antiviral activity against HSV2 infected in human RD cells assessed as protection against virus-induced cytopathogenicity; assay type: functional, organism-based; details: Human alphaherpesvirus 2, RD
structure (smiles),measurement,setting,value
Cc1ccsc1C(c1ccccc1Br)N1CCN(c2ncnc3c2cnn3-c2ccccc2)CC1 (stereo not drawn),Activity,[1],95%
same,EC50,[2],23 nM
same,EC50,[3],160 nM
same,CC50 at 16 h,[4],100000 nM
same,Ratio CC50/EC50,[5],625
same,EC50,[6],740 nM
same,EC50,[7],250 nM
same,EC50,[8],> 25000 nM
same,EC50,[9],> 25000 nM
same,EC50,[10],308 nM
same,EC50,[11],279 nM
same,EC50,[12],> 25000 nM
same,EC50,[13],> 25000 nM
same,EC50,[14],240 nM
same,inhibition at 1 µM,[15],79%
same,Activity,[16],76%
same,inhibition,[17],inactive
same,inhibition at 2 µM,[18],87%
same,inhibition,[19],Active
same,inhibition,[20],inactive
same,inhibition,[21],Dose-dependent effect
same,Activity,[22],28%
same,inhibition,[23],inactive
same,EC50,[24],150 nM
same,EC50,[25],440 nM
same,EC50,[26],980 nM
same,EC50,[27],130 nM
same,EC50,[28],990 nM
same,EC50,[29],1060 nM
same,EC50,[30],80 nM
same,EC50,[31],80 nM
same,EC50,[32],240 nM
same,EC50,[33],70 nM
same,EC50,[34],260 nM
same,EC50,[35],230 nM
same,EC50,[36],130 nM
same,EC50,[37],330 nM
same,EC50,[38],1220 nM
same,EC50,[39],1690 nM
same,EC50,[40],5980 nM
same,EC50,[41],5900 nM
same,EC50,[42],> 25000 nM
same,EC50,[43],> 25000 nM
